pEC50: −log10 of the molar value.
Assays:
[1] = test system: Vero; test: Maximum tolerated concentration (MTC), the lowest concentration that produced microscopically evident toxicity to confluent vero cells; format: functional, Chlorocebus sabaeus
In short: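 Uninfected confluent Vero monolayers in DMEM with 10% newborn bovine serum, single well per concentration, exposed to compound at final 5.0–5000 μM (0.5-log steps) for 72 h at 37 °C, 5% CO2. Cytotoxicity was any microscopic change in morphology or monolayer density from lysis, rounding or detachment. MTC = lowest concentration showing such change.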

[2] = test system: Vero; test: Virus rating against vaccinia; format: functional, Chlorocebus sabaeus
In short: (§1)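 Virus-infected confluent Vero cells treated with compound in seven 0.5-log steps (final 5.0–5000 μM) after 30-min adsorption at 37 °C, duplicate wells per concentration. CPE scored microscopically 0 (normal) to 4 (complete destruction) after 72 h at 37 °C, 5% CO2.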

[3] = test system: Vero; test: Virus rating against measles virus; format: functional, Chlorocebus sabaeus; in short: as §1
[4] = test system: Vero; test: Compound was tested for antiviral activity against measles virus; format: functional; conditions: Chlorocebus sabaeus, read-out: ED50 (the source's name)
[5] = test system: Vero; test: Virus rating against Herpes simplex virus type 2 of strain MS; format: functional, Chlorocebus sabaeus; in short: as §1
[6] = test system: Vero; test: Compound was tested for antiviral activity against Herpes simplex virus type 1 (HF); format: functional; conditions: Chlorocebus sabaeus, read-out: ED50 (the source's name)
[7] = test system: Vero; test: Virus rating against Herpes simplex virus type 1 of strain KOS; format: functional, Chlorocebus sabaeus; in short: as §1
[8] = test system: Vero; test: Compound was tested for antiviral activity against Herpes simplex virus type 2 (MS); format: functional; conditions: Chlorocebus sabaeus, read-out: ED50 (the source's name)
[9] = test system: Vero; test: Compound was tested for antiviral activity against vaccinia; format: functional; conditions: Chlorocebus sabaeus, read-out: ED50 (the source's name)
[10] = test system: Vero; test: Virus rating against para 3; format: functional, Chlorocebus sabaeus; in short: as §1
[11] = test system: Vero; test: Compound was tested for antiviral activity against Herpes simplex virus type 1(KOS); format: functional; conditions: Chlorocebus sabaeus, read-out: ED50 (the source's name)
[12] = test system: Vero; test: Virus rating against Herpes simplex virus type 2 of strain 333; format: functional, Chlorocebus sabaeus; in short: as §1
[13] = test system: Vero; test: Compound was tested for antiviral activity against Herpes simplex virus type 2 of strain 333; format: functional; conditions: Chlorocebus sabaeus, read-out: ED50 (the source's name)
[14] = test system: Vero; test: Virus rating against Herpes simplex virus type 1 of strainHF; format: functional, Chlorocebus sabaeus; in short: as §1
[15] = test system: Vero; test: Compound was tested for antiviral activity against para 3; format: functional; conditions: Chlorocebus sabaeus, read-out: ED50 (the source's name)
[16] = test system: Vero; test: Virus rating against Herpes simplex virus type 1 of strain HF; format: functional, Chlorocebus sabaeus; in short: as §1

Row | SMILES | MTC [1] [µM] | VR [2] | VR [3] | pEC50 [4] | VR [5] | pEC50 [6] | VR [7] | pEC50 [8] | pEC50 [9] | VR [10] | pEC50 [11] | VR [12] | pEC50 [13] | VR [14] | pEC50 [15] | VR [16]
1 | Nc1nc(O)c2ncn([C@H]3C[C@H](O)[C@@H](COP(=O)(O)C(=O)O)O3)c2n1 | 5000 | 0 | 0.1 | < 2.30 | 1.18 | < 2.30 | 0.1 | 3.46 | < 2.30 | 0.25 | < 2.30 | 1.26 | 3.64 | 0.22 |  | 
2 | Nc1ncnc2c1ncn2[C@H]1C[C@H](O)[C@@H](COP(=O)(O)C(=O)O)O1 | >5000 | 0 | 0.7 | 3.05 | 1.85 | 3.14 | 0.65 | 4.40 | < 2.30 |  | 2.74 | 1.77 | 4.27 | 1.08 |  | 
3 | Nc1ncnc2c1ncn2C1O[C@H](COP(=O)(O)C(=O)O)[C@@H](O)[C@H]1O (stereo partly specified) | >5000 | 0.65 | 0.38 | 2.52 | 1.15 | < 2.30 | 0 | 3.44 | 3.13 | 0 | < 2.30 | 0.7 | 2.80 | 0.18 | < 2.30 | 
4 | CCOC(=O)P(=O)(O)OC[C@H]1OC(n2cnc3c(N)ncnc32)[C@H](O)[C@@H]1O (stereo partly specified) | >5000 | 0.23 |  | < 2.30 | 1.12 | < 2.30 | 0 | 3.09 | < 2.30 | 0 | < 2.30 | 0.72 | 3.00 | 0.3 | < 2.30 | 
5 | NC(=O)P(=O)(O)OC[C@H]1OC(n2cnc3c(N)ncnc32)[C@H](O)[C@@H]1O (stereo partly specified) | >5000 | 0 | 0.45 | 2.55 | 1 | < 2.30 | 0 | 3.08 | < 2.30 | 0.1 | < 2.30 | 1.24 | 3.36 | 0.28 | < 2.30 | 
6 | NC(=O)P(=O)(O)OC[C@H]1OC(n2cnc3c(O)nc(N)nc32)[C@H](O)[C@@H]1O (stereo partly specified) | >5000 | 0 | 0.7 | 3.05 | 0.91 | < 2.30 | 0 | 3.01 | < 2.30 | 0.1 | < 2.30 | 1.16 | 3.52 | 0 | < 2.30 | 
7 | CCOC(=O)P(=O)(O)OC[C@H]1OC(n2cnc3c(O)nc(N)nc32)[C@H](O)[C@@H]1O (stereo partly specified) | >5000 | 0 | 0.68 | 3.30 | 0.9 | < 2.30 | 0 | 3.09 | < 2.30 | 0.1 | < 2.30 | 1.02 | 3.22 |  | < 2.30 | 0.22
8 | Nc1nc(O)c2ncn(C3O[C@H](COP(=O)(O)C(=O)O)[C@@H](O)[C@H]3O)c2n1 (stereo partly specified) | >5000 | 0 | 0.62 | 3.48 | 0.18 | < 2.30 | 0 | < 2.30 | < 2.30 | 0.1 | < 2.30 | 0.22 | < 2.30 | 0.2 | < 2.30 | 
9 | O=C([O-])P(=O)([O-])[O-].[Na+].[Na+].[Na+] [FOSCARNET SODIUM] | >5000 | 0.1 | 0 | < 2.30 | 1.74 | 3.64 | 1.37 | 4.05 | < 2.30 | 0.4 | 3.77 | 2.08 | 4.70 | 1.3 | 2.30 | 

Source: ChEMBL document CHEMBL1123333, “Synthesis and antiviral activity of certain nucleoside 5'-phosphonoformate derivatives” (1986)
